Columns and labels:
[1] = Stability of DUV in spiked human plasma samples; assay type: in vitro ADME
[2] = Stability of stock and working standard solutions of DUV; assay type: physicochemical; conditions: refrigerator temperature (8°C) for 30 days
Procedure, shortened: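 Stock solutions (1.0 mg mL–1 in acetonitrile) and working standards diluted in mobile phase were held 24 h at room temperature and 30 days refrigerated (below 10°C). They were then analysed by the HPLC-FD method against freshly spiked calibration standards.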

Time stable in spiked human plasma ([1]; autosampler storage conditions): ≥ 48 h | Time stable in spiked human plasma ([1]; room temperature on the bench): ≥ 6 h | Stability in spiked human plasma ([1]; three freeze–thaw cycles): stable | Stability in spiked human plasma ([1]; −80°C for 60 days): stable | Stability of stock and working standard solutions [2]: stable
Compound: C[C@H](Nc1ncnc2[nH]cnc12)c1cc2cccc(Cl)c2c(=O)n1-c1ccccc1 [DUV, 8-chloro-2-phenyl-3-[(1S)-1-(7H-purin-6-ylamino)ethyl]isoquinolin-1-one]

Source: paper PMC8232391 (Drug Design, Development and Therapy, 2021)
